Experimental data: EPA's CvTdb concentration-time database

Legend:
human [1] = assay: concentration in blood after dosing; negative times count back from the end of exposure; conditions: dosed: ethanol, inhalation, duration: 4 hr
How it was run: (§1)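 Points were largely digitised from plot screenshots with WebPlotDigitizer or otherwise copied from tables, and they remain in the units each source reported. They come from published in vivo toxicokinetic studies and two structured collections. Sampling and analytical methods follow each source and were often not reported.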

rat [2] = assay: concentration in expired air after dosing; conditions: dosed: 1,1,1,2-tetrachloroethane, 352 ppm, inhalation, duration: 6 hr
rat [3] = assay: concentration in blood after dosing; negative times count back from the end of exposure; conditions: dosed: n-hexane, 3000 ppm, inhalation, duration: 6 hr
human [4] = assay: concentration in expired air after dosing; negative times count back from the end of exposure; conditions: dosed: dichloromethane, inhalation, duration: 6 hr, male
How it was run: as §1

CCO [ethanol]
concentration in blood [ng/mL], human [1]
Conditions | female | male
0.4897 h, 125 ppm | 60 | 62.3
0.4897 h, 250 ppm | – | 101
0.4897 h, 450 ppm | 158 | 201
0.4966 h, 750 ppm | 299 | 227
0.4966 h, 1000 ppm | 571 | 267
0.9954 h, 250 ppm | 74.2 | 67.1
1.002 h, 125 ppm | 42.9 | 40.8
1.002 h, 450 ppm | 101 | 112
1.002 h, 750 ppm | 153 | 94
1.002 h, 1000 ppm | 248 | 142

concentration in blood [ng/mL], human [1], during exposure
Conditions | -33 s | -8 s | -4 h | -3.002 h | -2.995 h | -1.007 h | -1 h
125 ppm, female | – | 179 | 35.6 | 165 | – | – | 158
125 ppm, male | – | 196 | 36.9 | 165 | – | – | 196
250 ppm, female | 451 | – | 78.9 | 374 | – | 445 | –
250 ppm, male | – | – | 42.9 | 468 | – | 457 | –
450 ppm, female | 1000 | – | 52.4 | 851 | – | – | 1000
450 ppm, male | 1090 | – | – | 851 | – | – | 905
750 ppm, female | – | 1620 | 65.5 | – | 1430 | – | 1860
750 ppm, male | – | 2060 | – | – | 1770 | – | 1510
1000 ppm, female | 2640 | – | 133 | – | 2300 | – | 2510
1000 ppm, male | 2920 | – | – | – | 2810 | – | 2360

ClCC(Cl)(Cl)Cl [1,1,1,2-tetrachloroethane]
rat [2]
Conditions | concentration in expired air [ng/mL]
0.2586 h | 89.8
0.5066 h | 97.9
0.7323 h | 90.1
0.7758 h | 98.6
1.001 h | 79.1
1.012 h | 83.8
1.506 h | 67.5
1.507 h | 72.8
2.766 h | 65.7
3.982 h | 62.9
4.003 h | 52
4.477 h | 59.7
5.5 h | 58.8
6.5 h | 46.7
6.511 h | 41.4
6.995 h | 40.1
7.007 h | 49.3
7.986 h | 39.2
7.995 h | 32.7
8.987 h | 36.6
8.997 h | 31
9.986 h | 27
9.987 h | 29.5

CCCCCC [n-hexane]
rat [3]
Conditions | concentration in blood [ng/mL]
0.4718 h | 2220
0.9831 h | 1920
1.99 h | 1370
4.003 h | 65.6
5.974 h | 42.2
7.994 h | 59.3
29 s | 8420

rat [3], during exposure
Conditions | concentration in blood [ng/mL]
-6 h | 20.3
-5.509 h | 7900
-5.025 h | 8530
-4.008 h | 9820
-3.002 h | 9010
-2.005 h | 9720

[C-]#[O+] [carbon monoxide]
concentration in expired air [ppm], human [4]
Conditions | 100 ppm | 350 ppm
0.083 h | 17.1 | 34.6
0.25 h | 16.2 | 32.5
0.5 h | 15.8 | 32.6
1 h | 15.7 | 33.3
1.5 h | 14.9 | 32.3
2 h | 14.6 | 30.9
3 h | 11.8 | 26.8
4 h | 10.8 | 25.1
6 h | 10 | 21.2
8 h | 9.1 | 16.9
16 h | 6.8 | 11.8
24 h | 4.3 | 5.6

concentration in expired air [ppm], human [4], during exposure
Conditions | -36 s | -6 h | -5.75 h | -5.5 h | -5 h | -4.5 h | -4 h | -3 h | -2 h | -1 h
100 ppm | 16.8 | 3.8 | 5.3 | 5.8 | 7 | 8.1 | 9 | 10.7 | 13.1 | 15.3
350 ppm | 36.1 | 4.2 | 6.5 | 7.6 | 10.5 | 13.3 | 16.1 | 20.9 | 25.9 | 31.1
